Test results from ChEMBL document CHEMBL3243966, “Synthesis of substituted 1-hydroxy-2-naphthanilides as potential cestodicidal agents” (J Med Chem, 1978).
Calls of active or inactive are those of the source. The rule behind the calls is not given here.

Experiments:
[1] = test system: Rodentolepis nana; test: Cestodicidal activity against Hymenolepis nana infected in rat assessed as reduction in 98 to 100% of worm load at 250 mg/kg, po after 3 days; format: functional, organism-based; set-up: dose 250 mg/kg
How it was run: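 Newly weaned male Freiburg-strain rats (25-30 g) infected orally with 200 viable H. nana ova; faecal ova-positive animals treated on day 15 after overnight fast. Single oral dose, starting at 250 mg/kg, then 100, 50, 13, 7.5 mg/kg; three treated, three untreated controls per group. Sacrificed day 3 post-treatment after fasting; small intestine worms collected and scored. Minimum effective dose: lowest giving score ≤10% of control.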

[2] = test system: Rodentolepis nana; test: Cestodicidal activity against Hymenolepis nana infected in po dosed rat assessed as […] after 3 days; format: functional; conditions: 72 h, read-out: MED
[3] = Cestodicidal activity against Hymenolepis diminuta infected in rat assessed as reduction in worm load at 10 mg/kg, po relative to control; format: functional; set-up: scale not given: the % may be the effect or the level left
How it was run: (§1)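 Single oral 10 mg/kg dose, with worm-load reduction as the read-out. H. diminuta was tested in rats; Taenia sp. was tested in naturally infected dogs.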

[4] = test system: Taenia; test: Cestodicidal activity against Taenia species infected in dog assessed as reduction in worm load at 10 mg/kg, po relative to control; format: functional; set-up: scale not given: the % may be the effect or the level left; how it was run: as §1
[5] = test system: Rattus norvegicus; test: Toxicity in rat at 5 g/kg, po; format: organism-based; conditions: in vivo, 5000 mg/kg
[6] = test system: Rattus norvegicus; test: Toxicity in rat at 5 g/kg, ip; format: organism-based; conditions: in vivo, 5000 mg/kg
[7] = test system: Rattus norvegicus; test: Toxicity in rat at 5 g/kg, po assessed as mortality; format: organism-based; conditions: in vivo, 5000 mg/kg
[8] = test system: Rattus norvegicus; test: Toxicity in rat at 5 g/kg, ip assessed as mortality; format: organism-based; conditions: in vivo, 5000 mg/kg
[9] = test system: Rattus norvegicus; test: Toxicity in rat infected with Hymenolepis nana at 1 g/kg; format: organism-based; conditions: in vivo, 1000 mg/kg
How it was run: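 Young rats infected with H. nana received 1 g/kg, and tolerance was assessed.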

[10] = test system: Mastomys natalensis; test: Toxicity in po dosed natal multimammate mouse; format: organism-based; conditions: in vivo
How it was run: (§2)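 Acute toxicity study in Mastomys natalensis and dogs, with the compound given orally or intraperitoneally.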

[11] = test system: Mastomys natalensis; test: Toxicity in ip dosed natal multimammate mouse; format: organism-based; conditions: in vivo; how it was run: as §2
[12] = test system: Canis familiaris; test: Toxicity in po dosed dog; format: organism-based, Canis lupus familiaris; conditions: in vivo; how it was run: as §2
[13] = test system: Canis familiaris; test: Toxicity in ip dosed dog; format: organism-based, Canis lupus familiaris; conditions: in vivo; how it was run: as §2

| Compound | Activity [1] | other results |
| --- | --- | --- |
| CC1CCCN(c2ccc(NC(=O)c3ccc4ccccc4c3O)cc2[N+](=O)[O-])C1 (stereo not given) | inactive | – |
| O=C(Nc1ccc(N=C=S)cc1Cl)c1ccc2ccccc2c1O | – | minimal effective dose [2]: 7.5 mg/kg; Activity [3]: 100%; Activity [4]: 100%; Activity [5]: Non-toxic; Activity [6]: Non-toxic; Activity [7]: Non-toxic; Activity [8]: Non-toxic; Activity [9]: Non-toxic; Activity [10]: Non-toxic; Activity [11]: Non-toxic; Activity [12]: Non-toxic; Activity [13]: Non-toxic |
| O=c1oc2c(ccc3ccccc32)c(=O)n1-c1ccc([N+](=O)[O-])cc1Cl | inactive | – |
| Nc1ccc(NC(=O)c2cc(Br)c3ccccc3c2O)c(Cl)c1 | inactive | – |
| O=c1oc2c(ccc3ccccc32)c(=O)n1-c1ccccc1[N+](=O)[O-] | inactive | – |
| O=c1c2cc(Br)c3ccccc3c2oc(=S)n1-c1ccc([N+](=O)[O-])cc1 | inactive | – |
| O=c1c2ccc3ccccc3c2oc(=S)n1-c1ccc(Cl)c([N+](=O)[O-])c1 | inactive | – |
| O=c1c2ccc3ccccc3c2oc(=S)n1-c1ccccc1[N+](=O)[O-] | inactive | – |
| O=C(Nc1ccc(Cl)cc1[N+](=O)[O-])c1cc(Br)c2ccccc2c1O | – | minimal effective dose [2]: 250 mg/kg |
| O=C(Nc1ccc(N2CCCCC2)c([N+](=O)[O-])c1)c1ccc2ccccc2c1O | inactive | – |
| O=c1oc2c(cc(Br)c3ccccc32)c(=O)n1-c1ccc(Cl)cc1Cl | inactive | – |
| O=c1oc2c(cc(Br)c3ccccc32)c(=O)n1-c1ccc([N+](=O)[O-])cc1Cl | inactive | – |
| O=C(Nc1ccc([N+](=O)[O-])cc1)c1cc(Br)c2ccccc2c1O | – | minimal effective dose [2]: 100 mg/kg |
| O=C(Nc1ccc(N2CCOCC2)c([N+](=O)[O-])c1)c1ccc2ccccc2c1O | inactive | – |
| O=C(Nc1ccc([N+](=O)[O-])cc1Cl)c1cc(Br)c2ccccc2c1O | – | minimal effective dose [2]: 13 mg/kg |
| O=C(Nc1ccc([N+](=O)[O-])cc1Cl)c1cc(Cl)ccc1O [NICLOSAMIDE] | – | minimal effective dose [2]: 50 mg/kg |
| O=C(Nc1ccc(N2CCCC2)c([N+](=O)[O-])c1)c1ccc2ccccc2c1O | inactive | – |
| O=C(Nc1ccc(N2CCN(c3ccccc3)CC2)c([N+](=O)[O-])c1)c1ccc2ccccc2c1O | inactive | – |
| O=C(Nc1ccc(N=C=S)cc1)c1ccc2ccccc2c1O | – | minimal effective dose [2]: 100 mg/kg |
| Nc1ccc(NC(=O)c2ccc3ccccc3c2O)c(Cl)c1 | inactive | – |
| O=c1c2ccc3ccccc3c2oc(=S)n1-c1ccc([N+](=O)[O-])cc1Cl | inactive | – |
| O=c1oc2c(ccc3ccccc32)c(=O)n1-c1ccc(Cl)c([N+](=O)[O-])c1 | inactive | – |
| O=C(Nc1ccc(Cl)cc1Cl)c1ccc2ccccc2c1O | inactive | – |
| O=c1c2cc(Br)c3ccccc3c2oc(=S)n1-c1ccc(Cl)cc1[N+](=O)[O-] | inactive | – |
| O=C(Nc1ccc([N+](=O)[O-])cc1Cl)c1ccc2ccccc2c1O | inactive | – |

| Compound | Activity [1] | other results |
| --- | --- | --- |
| CC1CCN(c2ccc(NC(=O)c3ccc4ccccc4c3O)cc2[N+](=O)[O-])CC1 | inactive | – |
| O=C(Nc1ccccc1[N+](=O)[O-])c1ccc2ccccc2c1O | inactive | – |
| Nc1ccc(NC(=O)c2cc(Br)c3ccccc3c2O)cc1 | inactive | – |
| CN1CCN(c2ccc(NC(=O)c3ccc4ccccc4c3O)cc2[N+](=O)[O-])CC1 | inactive | – |
| O=c1c2cc(Br)c3ccccc3c2oc(=S)n1-c1ccccc1[N+](=O)[O-] | inactive | – |
| O=c1oc2c(cc(Br)c3ccccc32)c(=O)n1-c1ccc(Cl)cc1[N+](=O)[O-] | inactive | – |
| Nc1cc(Cl)ccc1NC(=O)c1ccc2ccccc2c1O | inactive | – |
| O=C(Nc1ccc(Cl)c(N=C=S)c1)c1cc(Br)c2ccccc2c1O | – | minimal effective dose [2]: 100 mg/kg |
| O=c1c2ccc3ccccc3c2oc(=S)n1-c1ccc(Cl)cc1[N+](=O)[O-] | inactive | – |
| O=c1c2cc(Br)c3ccccc3c2oc(=S)n1-c1ccc([N+](=O)[O-])cc1Cl | inactive | – |
| O=C(Nc1ccc(Cl)cc1Cl)c1cc(Br)c2ccccc2c1O | – | minimal effective dose [2]: 50 mg/kg |
| O=C(Nc1ccc(N=C=S)cc1Cl)c1cc(Br)c2ccccc2c1O | – | minimal effective dose [2]: 250 mg/kg |
| Nc1ccc(NC(=O)c2ccc3ccccc3c2O)cc1 | inactive | – |
| O=C(Nc1ccc(Cl)c([N+](=O)[O-])c1)c1ccc2ccccc2c1O | inactive | – |
| Nc1cc(NC(=O)c2ccc3ccccc3c2O)ccc1Cl | inactive | – |
| O=C(Nc1ccccc1[N+](=O)[O-])c1ccc2c(Br)cccc2c1O | – | minimal effective dose [2]: 250 mg/kg |
| O=C(Nc1ccc(Cl)cc1[N+](=O)[O-])c1ccc2ccccc2c1O | inactive | – |
| O=C(Nc1ccc([N+](=O)[O-])cc1)c1ccc2ccccc2c1O | inactive | – |
| O=c1c2ccc3ccccc3c2oc(=S)n1-c1ccc([N+](=O)[O-])cc1 | inactive | – |
| O=c1c2ccc3ccccc3c2oc(=S)n1-c1ccc(Cl)cc1Cl | inactive | – |
| O=c1oc2c(ccc3ccccc32)c(=O)n1-c1ccc([N+](=O)[O-])cc1 | inactive | – |
| Nc1ccccc1NC(=O)c1ccc2ccccc2c1O | inactive | – |
| Nc1ccccc1NC(=O)c1cc(Br)c2ccccc2c1O | inactive | – |
| O=c1oc2c(ccc3ccccc32)c(=O)n1-c1ccc(Cl)cc1Cl | inactive | – |
